Tests used:
[1] = target: T1, DNA topoisomerase 2-alpha (Homo sapiens, UniProt P11388); experiment: Inhibition of topoisomerase 2alpha in human SW620 organoids transfected with EcadPro-RFP reporter assessed as reversion of epithelial-mesenchymal transition by measuring increase in E-cadherin expression after 72 hrs by Hoechst 33342 staining based mCherryRFP reporter gene assay
Summary of the method: (§1)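 SW620 cells stably carrying VimPro-GFP or EcadPro-mCherry (puromycin selected) grown as organoids and dosed 72 h. Stained with 16 μM Hoechst 33342 for 1 h and imaged as 15 z-layers, 26.5 μm apart. Nuclei segmented and GFP- or mCherry-positive cells counted above background thresholds. Percent positive cells normalised to DMSO.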

[2] = target: T1, DNA topoisomerase 2-alpha; experiment: Inhibition of topoisomerase 2alpha in human SW620 organoids transfected with VimPro-GFP reporter assessed as reversion of epithelial-mesenchymal transition by measuring reduction in vimentin expression after 72 hrs by Hoechst 33342 staining based GFP reporter gene assay; summary of the method: as §1

T1 sequence (P11388 whole entry): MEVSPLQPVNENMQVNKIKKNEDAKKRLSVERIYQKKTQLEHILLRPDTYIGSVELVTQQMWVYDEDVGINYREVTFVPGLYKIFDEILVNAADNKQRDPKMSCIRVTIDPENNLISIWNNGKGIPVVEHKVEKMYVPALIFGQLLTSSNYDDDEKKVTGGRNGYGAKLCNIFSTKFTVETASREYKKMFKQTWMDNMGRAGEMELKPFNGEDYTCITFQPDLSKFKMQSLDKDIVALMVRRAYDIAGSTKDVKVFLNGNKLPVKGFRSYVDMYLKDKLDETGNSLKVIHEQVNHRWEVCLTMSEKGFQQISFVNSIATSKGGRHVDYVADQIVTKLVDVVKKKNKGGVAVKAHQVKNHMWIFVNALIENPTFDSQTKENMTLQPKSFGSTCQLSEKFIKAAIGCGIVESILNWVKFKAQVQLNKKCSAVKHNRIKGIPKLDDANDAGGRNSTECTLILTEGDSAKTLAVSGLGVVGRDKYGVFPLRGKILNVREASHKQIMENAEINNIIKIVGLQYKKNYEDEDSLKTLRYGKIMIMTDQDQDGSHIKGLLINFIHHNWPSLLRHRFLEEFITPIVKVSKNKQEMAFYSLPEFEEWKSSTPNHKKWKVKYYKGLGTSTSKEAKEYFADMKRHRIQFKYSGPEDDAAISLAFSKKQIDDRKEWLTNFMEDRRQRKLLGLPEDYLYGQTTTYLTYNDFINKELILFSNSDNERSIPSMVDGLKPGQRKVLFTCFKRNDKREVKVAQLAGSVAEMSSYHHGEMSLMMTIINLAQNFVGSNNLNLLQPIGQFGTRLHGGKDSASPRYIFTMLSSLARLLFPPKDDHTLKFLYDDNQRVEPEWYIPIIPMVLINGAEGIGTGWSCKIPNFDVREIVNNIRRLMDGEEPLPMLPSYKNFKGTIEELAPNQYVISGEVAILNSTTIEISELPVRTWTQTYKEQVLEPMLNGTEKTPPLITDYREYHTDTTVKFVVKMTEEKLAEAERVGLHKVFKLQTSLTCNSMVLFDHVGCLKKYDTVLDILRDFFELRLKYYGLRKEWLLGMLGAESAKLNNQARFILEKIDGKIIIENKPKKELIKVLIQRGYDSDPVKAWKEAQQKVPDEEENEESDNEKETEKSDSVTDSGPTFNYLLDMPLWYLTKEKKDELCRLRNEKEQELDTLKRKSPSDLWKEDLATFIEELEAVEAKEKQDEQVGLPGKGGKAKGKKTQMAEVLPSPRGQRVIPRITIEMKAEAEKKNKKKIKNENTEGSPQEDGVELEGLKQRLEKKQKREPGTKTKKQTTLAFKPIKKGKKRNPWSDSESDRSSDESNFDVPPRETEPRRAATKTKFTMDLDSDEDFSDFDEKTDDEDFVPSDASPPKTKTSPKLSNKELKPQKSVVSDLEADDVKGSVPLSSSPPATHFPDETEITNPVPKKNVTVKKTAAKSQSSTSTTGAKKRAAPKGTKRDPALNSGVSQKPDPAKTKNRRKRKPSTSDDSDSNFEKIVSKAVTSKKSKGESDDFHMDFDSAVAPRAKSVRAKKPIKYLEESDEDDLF

Row | SMILES | EC50 [1] | EC50 [2]
1 | CC(C)(C)C(=O)Nc1ccc2c(-c3ccccc3)ccnc2c1O | 3.1 µM | 4.7 µM
2 | CC(=O)Nc1ccc2c(-c3cc4ccccc4o3)ccnc2c1O | 5.4 µM | 3.5 µM
3 | CC(=O)Nc1ccc2c(-c3ccoc3)ccnc2c1O | 3.4 µM | 1.7 µM
4 | O=C(CCN1CCOCC1)Nc1ccc2c(-c3cc4ccccc4o3)ccnc2c1O | 3 µM | 2.4 µM
5 | O=C(CCN1CCOCC1)Nc1ccc2c(-c3cc(F)ccc3O)ccnc2c1O | 1.2 µM | 1.9 µM
6 | COc1cc(NC(C)=O)c(O)c2nccc(-c3ccccc3NC(=O)c3ccccc3)c12 | 9 µM | 4 µM
7 | CC(=O)Nc1ccc2c(-c3cccs3)ccnc2c1O | 1.1 µM | 1.2 µM
8 | CC(=O)Nc1ccc(-c2ccnc3c(O)c(NC(C)=O)ccc23)cc1 | 5.5 µM | 9.5 µM
9 | O=C(CN1CCOCC1)Nc1ccc2c(-c3cc4ccccc4o3)ccnc2c1O | 3.3 µM | 1 µM
10 | CC(=O)Nc1ccc2c(-c3cc(F)ccc3O)ccnc2c1O | 1.6 µM | 1.2 µM

Reference: BindingDB's records for doi:10.1021/acs.jmedchem.9b01065 (Colorado State University, 2019)
